Screening data: PubChem BioAssay, several laboratories
TDP2 inh: TDP2 (human) inhibition, absorbance primary screen; O95551; recombinant TDP2, T5PNP hydrolysis, p-nitrophenol absorbance 415 nm; inhibition, % at 12.8 µM; 0.34% of 370,000 active;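 active means inhibition above the mean of all tested compounds plus 3 SD, set per campaign, cut at about 25% in these data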;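 further: 0% = DMSO with enzyme and 100% = buffer with substrate but no TDP2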
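Assay system: recombinant human TDP2 / Reagent: T5PNP substrate at 5 mM, a TopII-DNA adduct mimic / Measured by: epi absorbance from released p-nitrophenol / Evaluation: % inhibition relative to enzyme-containing and enzyme-free wells / Control set: enzyme-free and DMSO wells / Replicates: each compound tested once, singlicate / Schedule: enzyme reaction with compound for 2 h at 37 °C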
PRMT1 FP inh: PRMT1 (human) inhibition, primary screen | AID 652257 | inhibition, % at 2.79 µM | Q99873 | recombinant PRMT1, activity-based probe fluorescence polarization | 1.3% of 370,000 active;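 active means inhibition above about 21% made by adding two undisclosed values, limit read from the data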
Target sequence (Q99873 whole entry, looked up): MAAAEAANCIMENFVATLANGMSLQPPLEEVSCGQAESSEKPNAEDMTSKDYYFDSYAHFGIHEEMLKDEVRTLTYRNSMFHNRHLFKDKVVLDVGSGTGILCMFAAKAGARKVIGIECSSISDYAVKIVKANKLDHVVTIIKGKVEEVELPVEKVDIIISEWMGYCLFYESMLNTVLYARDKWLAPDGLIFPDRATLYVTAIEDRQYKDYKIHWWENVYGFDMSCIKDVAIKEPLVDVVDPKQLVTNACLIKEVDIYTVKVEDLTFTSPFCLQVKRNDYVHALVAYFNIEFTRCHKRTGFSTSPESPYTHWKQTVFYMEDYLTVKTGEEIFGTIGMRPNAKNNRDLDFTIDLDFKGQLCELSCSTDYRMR
Apaf1 inhib: inhibitors of human Apaf-1 apoptosome | O14727 | reconstituted apoptosome caspase-3 activity, DEVD-Rh110 fluorescence | inhibition, % at 20 µM | 0.71% of 330,000 active | AID 489030; active means inhibition of at least 40% at 20 µM;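 further: plate controls were DMSO wells for no effect and DEVD-CHO caspase inhibitor wells for full effect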
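Material: reconstituted apoptosome with Apaf-1, cytochrome c, caspase-9, procaspase-3, dATP. Technique: Rh110 fluorescence intensity. Buffer or medium: pH 7.5 Hepes buffer with CHAPS, BSA, DTT. Times: 30 min plus 50 min, RT.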
GSTO1 inh: counter-screen for RBBP9 inhibitors: inhibitors of human GSTO1. 1.1% of 300,000 active. recombinant GSTO1, activity-based probe fluorescence polarization. P78417. AID 1974. inhibition, % at 5.96 µM;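 active means inhibition above the campaign mean inhibition plus 3 SD, cut at about 35% in these data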;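 further: 0% = GSTO1-1 with DMSO and 100% = wells lacking GSTO1-1 enzyme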
PAD4 FP inh: PAD4 (human) enzyme inhibition | Q9UM07 | recombinant PAD4, RCA probe fluorescence polarization | inhibition, % at 6.36 µM | 0.41% of 330,000 active | AID 485272;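 active means percent inhibition above a cutoff equal to the mean of all tested compounds plus 3 SD, cut at about 15% in these data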;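 further: 0% = PAD4 with RCA probe and DMSO and 100% = probe without PAD4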
Apaf-1 inh conf: Apaf-1 inhibition, single-dose confirmed. shares compounds with Apaf1 inhib. reconstituted apoptosome, caspase-3 DEVD-Rh110 fluorescence. inhibition, % at 20 µM. 25% of 1,800 active;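 active means mean inhibition of at least 40% at 20 µM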;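 further: plate controls were DMSO wells for no effect and DEVD-CHO caspase inhibitor control wells for full effect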
Rh110 interf inh: interferes with Rh110 fluorescence, flagging false Apaf-1 inhibitors; AID 504615; shares compounds with Apaf1 inhib; 1,800 tested, under 10 active; activation (fluorescence interference), % at 20 µM; Rh110 fluorescence interference, quenched caspase reaction;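 active means signal rise of 40% or more at 20 µM, treated as a fluorescence artifact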
Fluor interf inh: counter-screen for Apaf-1 inhibitors: fluorescence interference, dose response; 460 tested, under 10 active; fluorescence interference counterscreen, Apaf-1 assay format; IC50, µM; shares compounds with Apaf1 inhib; AID 588538; call rule not given here
PRMT1 confirm: PRMT1 (human) inhibition, FP confirmation | 42% of 3,300 active | recombinant His-PRMT1, activity-based probe fluorescence polarization | shares compounds with PRMT1 FP inh | inhibition, % at 2.79 µM;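 active means mean inhibition across replicates above the hit cutoff derived for the earlier primary screen, cut at about 22% in these data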
TDP2 inh conf: confirmation of human TDP2 inhibitors; shares compounds with TDP2 inh; recombinant human TDP2, absorbance read-out; inhibition, % at 12.8 µM; 22% of 1,100 active; AID 743263; in the data active means inhibition above about 25%;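 further: 0% = vehicle with enzyme and 100% = no enzyme buffer only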
An asterisk follows results filed as active; . = not tested or not shown. The list is not random: actives were taken first. Their share in the collection is about 2.6%.

SMILES	TDP2 inh	PRMT1 FP inh	Apaf1 inhib	GSTO1 inh	PAD4 FP inh	Apaf-1 inh conf	Rh110 interf inh	others
O=C(CN1C(=O)[C@@H](Cc2ccccc2)N=C(c2ccccc2)c2ccccc21)NC1CCCCC1	-3	-1	.	.	.	.	.
Cc1cc(OCC(=O)N2CCC(C(=O)O)CC2)c2c3c(c(=O)oc2c1)CCC3	3	-1	-3	-3	7	.	.
O=[N+]([O-])c1ccccc1-c1cc(-c2ccccc2)cc(-c2ccccc2)[n+]1Cc1ccccc1Cl	-1	-2	53*	2	-8	20	9
c1ccc2c(N3CCNCC3)nsc2c1	-7	-4	-13	10	3	.	.
CCn1nc(/C=C/c2ccccc2)nc2c(=O)n(C)c(=O)nc1-2	79*	-7	99*	.	.	100*	9	Fluor interf inh=>100
CCC(=NCCc1ccccc1)c1c(O)[nH]c(=O)[nH]c1=O	-1	2	0	-5	3	.	.
CCCCCn1c(N)c(C(=O)NCCN2CCOCC2)c2nc3ccccc3nc21	-13	0	32	4	-3	.	.
O=[N+]([O-])c1ccc(NC2CCCC2)c2ccncc12	.	.	42*	2	-13	15	2
O=C(CN1CCOCC1)c1cccc2ccccc12	25*	4	2	1	0	.	.	TDP2 inh conf=16
CCCCNC(=O)c1c(N)n(Cc2ccc3c(c2)OCO3)c2nc3ccccc3nc12	19	-3	95*	20	-1	31	5
C=CCn1c(O)c(/C=N/NC(=O)CCCC)c(=O)[nH]c1=S	-4	-6	-14	0	-3	.	.
COc1ccc(Cn2c(N)c(C(=O)NCc3ccco3)c3nc4ccccc4nc32)cc1	7	7	67*	24	-10	20	9
CCOc1cccc(N2C(=O)/C(=C/c3ccco3)C(=O)NC2=S)c1	-5	20	-4	-32	-7	.	.
N[C@@H](CCl)C(=O)O	-3	1	9	3	5	.	.
CCCCn1c(N)c(C(=O)OCCOC)c2nc3ccccc3nc21	7	0	24	17	-5	.	.
COCCOC(=O)c1c(N)n(Cc2ccccc2)c2nc3ccccc3nc12	-1	-3	83*	28	-27	15	2
Cc1cc(C)c(NC2=NCCS2)cc1C	7	0	.	.	.	.	.
N#CC1c2ccccc2-n2nncc2CN1C(=O)c1cccnc1 (stereo not drawn)	5	-3	.	.	.	.	.
O=c1[nH]c(=O)n(-c2cccc(F)c2)c(O)c1/C=C1\C=Nc2ccccc21	32*	8	5	6	0	.	.	TDP2 inh conf=14
CCCNC(=O)c1c(N)n(CC2CCCO2)c2nc3ccccc3nc12 (stereo not drawn)	16	2	93*	35*	-19	44*	8	Fluor interf inh=>100
O=[N+]([O-])c1ccc(NC2CCN(Cc3ccccc3)CC2)c2ccncc12	7	0	74*	-2	-16	21	9
CC(C)OCCCNC(=O)c1c(N)n(CC2CCCO2)c2nc3ccccc3nc12 (stereo not drawn)	82*	3	94*	24	-4	30	17	TDP2 inh conf=7
Cn1c(=O)[nH]c2nncnc2c1=O	23	-2	68*	29	-15	68*	-2	Fluor interf inh=>100
CCn1cc(C=C2C(=O)NC(=O)NC2=O)c2ccccc21	28*	10	-14	1	0	.	.	TDP2 inh conf=7
Cc1ccc(S(=O)(=O)N2CN3CCN(C3)C2)cc1	-5	2	-3	2	0	.	.
CCC(C)N1C(=O)NC(=O)C2(Cc3c(ccc4ccccc34)N(C)C2)C1=O (stereo not drawn)	5	19	65*	19	-4	30	4
